16 compounds from ChEMBL document CHEMBL3864184, “Optimization of Highly Kinase Selective Bis-anilino Pyrimidine PAK1 Inhibitors” (ACS Med Chem Lett, 2016) can be followed below.

The nature of data set [1]: Distribution coefficient, logD of the compound. The class given is physicochemical. The conditions noted are these: octanol/water.
Data set [2] is described as follows: Intrinsic clearance in rat hepatocytes assessed per million cells. It is filed as ADME, cell-based, Hepatocyte. The conditions noted are these: read-out: CLH.
Data set [3] is described as follows: Clearance in mouse at 0.5 mg/kg, iv. It is filed as ADME, organism-based. The following applies: in vivo.
Data set [4] can be described thus: Volume of distribution at steady state in mouse at 0.5 mg/kg, iv or 100 mg/kg, po. The conditions noted are these: in vivo, read-out: Vdss. The class given is ADME, organism-based.
Data set [5] is described as follows: Half life in mouse at 0.5 mg/kg, iv. It is filed as ADME, organism-based. The following applies: in vivo.
Data set [6] in a line: Cmax in mouse at 100 mg/kg, po. More on the design: dose 100 mg/kg, route oral. It is filed as ADME, organism-based. The following applies: in vivo.
Data set [7] can be described thus: Unbound fraction in mouse plasma at 0.5 mg/kg, iv or 100 mg/kg, po. The class given is ADME, organism-based.
The subject of the next data set is Mus musculus. The data set can be described thus: Acute toxicity in mouse at 100 mg/kg, po. The class given is organism-based. The following applies: in vivo. In outline: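 Observed for visible signs of toxicity during a mouse pharmacokinetic study after an oral 100 mg/Kg dose. This was not a maximum tolerated dose study.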

A value given as a limit tells only on which side of the number the result lay.

As for `CCS(=O)(=O)c1cc(Nc2ncc(F)c(N(C)c3cc(CO)c(C)cc3C)n2)cc(N2CCOCC2)c1`, in data set [1], the logD amounted to 3.8.

Compound `CCS(=O)(=O)c1cc(Nc2ncc(F)c(N(C)c3cc(CO)ccc3C)n2)ccc1N1CCN(C)CC1` registered a logD in data set [1] of 3. As to `CCn1c(=O)c(-c2ccc(-c3cncs3)cc2Cl)cc2cnc(Nc3ccc(N4CCN(C)CC4)cc3)nc21`, in data set [1], the logD is above 4. In data set [1], `CCS(=O)(=O)c1cc(Nc2ncc(F)c(N(C)c3cc(CO)c(C)cc3C)n2)ccc1N1C[C@@H]2C[C@H]1CN2C` had a pH-dependent lipophilicity (logD) of 2.5. Further, the hepatocyte CLint in data set [2] was found to be 11 µL/min/1e6 cells. Further, the clearance in data set [3] is 22 mL/min/kg. Besides, the Vd in data set [4] was determined as 1.4 L/kg. The half-life in data set [5] was 1 h. The compound also registered a Cmax in data set [6] of 7.7 µM. The compound further displayed a fraction unbound in data set [7] of 0.029. Also, in the data set with Mus musculus, the Activity entry is listed as “Non-Toxic”. Compound `Cc1ccc(CO)cc1N(C)c1nc(Nc2ccc(N3CCN(C)CC3)c(S(C)(=O)=O)c2)ncc1F` yielded a logD in data set [1] of 2.6. As for `COCc1ccc(C)c(N(C)c2nc(Nc3cc(N4CCOCC4)cc(S(C)(=O)=O)c3)ncc2F)c1`, the logD in data set [1] was found to be 3.7. In data set [1], `CCN(c1cc(CO)ccc1C)c1nc(Nc2ccc(N3CCN(C)CC3)c(S(=O)(=O)CC)c2)ncc1F` registered a logD of 3.5.

With `Cc1cc(C)c(N(C)c2nc(Nc3cc(N4CCOCC4)cc(S(C)(=O)=O)c3)ncc2F)cc1CO`, the logD in data set [1] was found to be 3.8.

In data set [1], `CN(c1cc(CO)ccc1Cl)c1nc(Nc2cc(N3CCOCC3)cc(S(C)(=O)=O)c2)ncc1F` yielded a logD of 3.7.

`CCS(=O)(=O)c1cc(Nc2ncc(F)c(N(C)c3cc(CO)c(C)cc3C)n2)ccc1N1CCN(C)CC1`: the logD in data set [1] came out at 3.8. In data set [1], `CCS(=O)(=O)c1cc(Nc2ncc(F)c(N(Cc3ccccc3)c3cc(CO)ccc3C)n2)ccc1N1CCN(C)CC1` returned a logD of 2.8.

Consider `Cc1ccc(N(C)c2nc(Nc3cc(N4CCOCC4)cc(S(C)(=O)=O)c3)ncc2F)cc1CO`, for which the logD in data set [1] was 3.3. Consider `Cc1ccc(CO)cc1N(C)c1nc(Nc2cc(N3CCOCC3)cc(S(C)(=O)=O)c2)ncc1F`, for which, in data set [1], the logD stood at 3.3. In data set [1], `CN(c1cccc(CO)c1)c1nc(Nc2cc(N3CCOCC3)cc(S(C)(=O)=O)c2)ncc1F` gave a logD of 3. Still for that read-out and setting: to `Cc1cc(C)c(N(C)c2nc(Nc3ccc(N4CCN(C)CC4)cc3)ncc2F)cc1CO` belongs 3; to `CCS(=O)(=O)c1cc(Nc2ncc(F)c(N(Cc3ccccc3F)c3cc(CO)ccc3C)n2)ccc1N1CCN(C)CC1`, 3.3.
